Test results as given in ChEMBL document CHEMBL3098106 (Bioorg Med Chem, 2014).

Key:
Rattus norvegicus [1] = test: Toxicity in Sprague-Dawley rat assessed as liver weight measured per 100 g of body weight at 200 mg/kg, po after 7 days (reference value: 3.3 g); format: organism-based; parameters: dose 200 mg/kg, route oral; conditions: in vivo, 168 h
[2] = Antitumor activity against Sprague-Dawley rat mammary tumor cells assessed as increase in apoptotic index at 200 mg/kg, po after 7 days by TUNEL assay relative to control; format: functional
In short: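 Female Sprague Dawley rats with N-methyl-nitrosourea-induced mammary cancers (about 200 mm²) were given the retinoid in Teklad diet for 7 days. BrdU was injected 2 h before CO₂ euthanasia. Cancers were excised and fixed in 10% formalin. Each index is the ratio of treated to vehicle-fed animals.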

Rattus norvegicus [3] = test: Toxicity in Sprague-Dawley rat assessed as increase in body weight at 200 mg/kg, po after 7 days relative to control; format: organism-based; parameters: dose 200 mg/kg, route oral; conditions: in vivo, 168 h
Rattus norvegicus [4] = test: Toxicity in 216 days old Sprague-Dawley rat assessed as increase in serum triglyceride level at 200 mg/kg, po administered with diet after 7 days relative to control; format: organism-based; parameters: dose 200 mg/kg, route oral; conditions: in vivo, 168 h
Rattus norvegicus [5] = test: Toxicity in 50 days old Sprague-Dawley rat assessed as increase in serum triglyceride level at 200 mg/kg, po administered with diet after 7 days relative to control; format: organism-based; parameters: dose 200 mg/kg, route oral; conditions: in vivo, 168 h

SMILES | Activity (Rattus norvegicus [1]) | Activity [2] | Activity (Rattus norvegicus [3]) | Activity (Rattus norvegicus [4]) | Activity (Rattus norvegicus [5])
CC(=C/C=C/C(C)=C/C(=O)O)/C=C1\CC[C@@H](C)c2ccccc21 | 4.2 g | 150% | 3% |  | 
CC(=C/C=C/C(C)=C/C(=O)O)/C=C1\CC[C@H](C)c2ccccc21 | 3.8 g | 300% | 3% | 175% | 
CC(=C/C=C/C(C)=C/C(=O)O)/C=C1\CCC(C)c2ccccc21 (racemic) |  | 300% | 3% | 370% | 566%
CC1=C(/C=C/C(C)=C\C=C\C(C)=C\C(=O)O)C(C)(C)CCC1 [ALITRETINOIN] |  |  | 3% |  | 
C=C(c1ccc(C(=O)O)cc1)c1cc2c(cc1C)C(C)(C)CCC2(C)C [BEXAROTENE] |  |  | 3% |  | 
CC(=C/C=C/C(C)=C/C(=O)O)/C=C1\CCCc2ccccc21 [UAB-30] |  | 33% | 3% |  | 
